The record followed here is ChEMBL document CHEMBL1955778, “Design and synthesis of novel 7-aminoquinazoline derivatives: antitumor and anticonvulsant activities” (Bioorg Med Chem Lett, 2012).

A short description of data set [1]: Neurotoxicity in ip dosed mouse assessed as impaired motor coordination administered 30 mins prior to test by chimney test. The class given is toxicity, organism-based. As to conditions: in vivo. The essentials: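 Mice, Chimney test. TD50 is the dose that produces minimal neurological toxicity (impaired motor coordination) in 50% of animals, estimated from testing at several doses.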

The test system of data set [2] is Mus musculus. Put plainly: Anticonvulsant activity in ip dosed mouse assessed as protection against pentylenetetrazol-induced seizure administered 30 min prior to pentylenetetrazol-challenge measured after 60 mins. The class given is functional. The gist of the method: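 Mice received several doses for quantification. ED50 taken as the dose protecting 50% of mice against pentylenetetrazol-induced seizures.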

Data set [3] concerns Mus musculus. As to the kind of experiment: Anticonvulsant activity in mouse assessed as protection against picrotoxin-induced seizure at 1.5 mmol/kg, ip administered 30 min prior to picrotoxin-challenge measured after 60 mins relative to control. The class given is functional.
For data set [4], the system named is Mus musculus. Put plainly: Anticonvulsant activity in mouse assessed as protection against maximal electroshock-induced seizure at 1.5 mmol/kg, ip administered 30 min prior to maximal electroshock-challenge measured after 60 mins relative to control. The data set is classed as functional. (In the maximal electroshock model the usual endpoint is tonic extension of the hind limbs.)

Data set [5] concerns Mus musculus. Put plainly: Anticonvulsant activity in mouse assessed as protection against strychnine-induced seizure at 1.5 mmol/kg, ip administered 30 min prior to strychnine-challenge measured after 60 mins relative to control. The class given is functional.
Data set [6] has as its system Mus musculus. Put plainly: Anticonvulsant activity in mouse assessed as protection against pentylenetetrazol-induced seizure at 1.5 mmol/kg, ip administered 30 min prior to pentylenetetrazol-challenge measured after 60 mins relative to control. The data set is classed as functional.
The nature of data set [7]: Toxicity in ip dose mouse assessed as mortality. The class given is organism-based. As to conditions: in vivo. The gist of the method:
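In mice, LD50 is the dose causing 50% mortality. ED50 is the dose protecting 50% of mice against pentylenetetrazole-induced seizures. Therapeutic index = LD50/ED50.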

For orientation: TD50 means the dose at which the toxic effect under study appears in half of the subjects. The term ED50 denotes the midpoint of the dose-response relation. For orientation: LD50 means the dose expected to kill half of the subjects tested. In the case of `CCCC(CCC)C(=O)[O-].[Na+]` [VALPROATE SODIUM], in data set [1], the TD50 at 0.5 h was 2700 µmol/kg. The ED50 with Mus musculus [2] stood at 1500 µmol/kg. Further, the Activity in the data set on Mus musculus [3], in the data set with Mus musculus [4], in the data set on Mus musculus [5] and with Mus musculus [6] was 100% each time. Besides, the LD50 in data set [7] came out at 3000 µmol/kg.
